# Assay results taken from publication PMC7161550 (British Journal of Pharmacology, 2020).
# Read-outs that look alike come from different tables or passages of the source.
# How the values were obtained:
# [1] = target: CYP2B6 (Homo sapiens, UniProt P20813); experiment: CYP inhibition, pooled human liver microsomes; assay type: in vitro ADME; details: 0.33–99.2 μM, co‐ and pre‐incubation
# Procedure, shortened: (§1)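 The rate of metabolite formation was measured; testosterone was one CYP3A4 substrate. Controls: solvent vehicle, enzyme-selective inhibitors, mechanism-based inhibitors. Analysis by HPLC with online radio-detection or LC/MS/MS.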
# [2] = target: CYP2D6 (Homo sapiens, UniProt P10635); experiment: CYP inhibition, pooled human liver microsomes; assay type: in vitro ADME
# Procedure, shortened: as §1
# [3] = target: CYP2A6 (Homo sapiens, UniProt P11509); experiment: CYP inhibition, pooled human liver microsomes; assay type: in vitro ADME; details: 0.33–99.2 μM, co‐ and pre‐incubation
# Procedure, shortened: as §1
# [4] = target: CYP2E1 (Homo sapiens, UniProt P05181); experiment: CYP inhibition, pooled human liver microsomes; assay type: in vitro ADME; details: 0.33–99.2 μM, co‐ and pre‐incubation
# Procedure, shortened: as §1
# [5] = tested on: rat brain; experiment: Brain histopathology and behaviour in rats dosed 1 to 28 days; assay type: in vivo; details: rat, 10, 30 or 100 mg·kg^−1·day^−1 p.o.
# [6] = target: CYP3A4 (Homo sapiens, UniProt P08684); experiment: CYP inhibition, pooled human liver microsomes; assay type: in vitro ADME
# Procedure, shortened: as §1
# [7] = human, 2017, cited from earlier work
# [8] = target: MATE1 (Homo sapiens, UniProt Q96FL8); experiment: Transporter inhibition, probe substrate accumulation; assay type: in vitro ADME; details: MDCKII cells stably transfected with MATE1
# Procedure, shortened: (§2)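 Inhibition of probe substrate accumulation in transfected cells: CHO‑K1 for OAT1 and OCT1; HEK293 for OAT3, OATP1B1 and OATP1B3; MDCKII for OCT2, MATE1 and MATE2‑K. Each transporter's activity was confirmed with a positive control substrate or inhibitor.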
# [9] = target: MDR1 (Homo sapiens, UniProt P08183); experiment: Bidirectional permeability in MDCKII‐MDR1 monolayers; assay type: in vitro ADME
# Procedure, shortened: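 Bidirectional (A–B, B–A) permeability of test compound at 10 μM across MDCKII‑MDR1 and parental monolayers. A positive control substrate (5 μM) was included; PSC833 (10 μM) and a second inhibitor (100 μM) served as MDR1 inhibitors. Net efflux ratio = ER(MDR1) − ER(MDCKII).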
# [10] = tested on: human solute carrier (SLC) transporters; experiment: Accumulation of BIA 10‐2474 in transporter‐expressing and control cells; assay type: in vitro ADME; details: transporter‐expressing vs control cell, all conditions tested
# Procedure, shortened: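 Test compound accumulation was compared between transporter-expressing and control cells, expressed as transporter-specific fold accumulation. Transfected lines: CHO‑K1 (OAT1, OCT1), HEK293 (OAT3, OATP1B1, OATP1B3), MDCKII (OCT2, MATE1, MATE2‑K). Transporter activity was confirmed with positive control substrate or inhibitor.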
# [11] = target: CYP2C9 (Homo sapiens, UniProt P11712); experiment: CYP inhibition, pooled human liver microsomes; assay type: in vitro ADME; details: 0.33–99.2 μM, co‐ and pre‐incubation
# Procedure, shortened: as §1
# [12] = target: human OATP1B3 (Homo sapiens, UniProt Q9NPD5); experiment: Transporter inhibition, probe substrate accumulation; assay type: in vitro ADME; details: 0.033–33.3 μM
# Procedure, shortened: as §2
# [13] = target: human OAT1 (Homo sapiens, UniProt Q4U2R8); experiment: as above; assay type: in vitro ADME; details: 0.033–33.3 μM
# Procedure, shortened: as §2
# [14] = target: T1, BCRP (Homo sapiens, UniProt Q9UNQ0); experiment: Bidirectional permeability in MDCKII‐BCRP monolayers; assay type: in vitro ADME
# T1 sequence (Q9UNQ0 1-655): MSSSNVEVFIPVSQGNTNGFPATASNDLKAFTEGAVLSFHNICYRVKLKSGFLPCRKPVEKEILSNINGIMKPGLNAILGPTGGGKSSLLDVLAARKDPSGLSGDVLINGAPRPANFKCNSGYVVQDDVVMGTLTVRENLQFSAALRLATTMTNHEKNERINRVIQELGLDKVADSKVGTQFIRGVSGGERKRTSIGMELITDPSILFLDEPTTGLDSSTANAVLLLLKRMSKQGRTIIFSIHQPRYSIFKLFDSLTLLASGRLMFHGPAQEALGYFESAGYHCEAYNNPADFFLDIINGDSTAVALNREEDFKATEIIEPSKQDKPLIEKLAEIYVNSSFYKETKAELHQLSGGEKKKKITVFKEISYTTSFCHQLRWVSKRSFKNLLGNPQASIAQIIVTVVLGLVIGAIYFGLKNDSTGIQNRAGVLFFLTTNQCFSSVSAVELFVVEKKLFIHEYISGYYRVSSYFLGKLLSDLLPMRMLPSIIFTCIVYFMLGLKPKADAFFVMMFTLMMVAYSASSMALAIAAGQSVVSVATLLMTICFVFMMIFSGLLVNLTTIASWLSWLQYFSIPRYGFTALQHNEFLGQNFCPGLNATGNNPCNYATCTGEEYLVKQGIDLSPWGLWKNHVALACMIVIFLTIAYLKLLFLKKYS
# Procedure, shortened: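 Test compound (10 μM) permeability was measured in A–B and B–A directions across MDCKII‑BCRP and parental MDCKII monolayers. 3H‑prazosin (1 μM) served as positive control, with a BCRP inhibitor at 1 μM. Net efflux ratio = ER(BCRP) − ER(MDCKII).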
# [15] = pre‐incubation with BIA 10‐2474
# Chain of CYP3A4 (P08684 whole entry): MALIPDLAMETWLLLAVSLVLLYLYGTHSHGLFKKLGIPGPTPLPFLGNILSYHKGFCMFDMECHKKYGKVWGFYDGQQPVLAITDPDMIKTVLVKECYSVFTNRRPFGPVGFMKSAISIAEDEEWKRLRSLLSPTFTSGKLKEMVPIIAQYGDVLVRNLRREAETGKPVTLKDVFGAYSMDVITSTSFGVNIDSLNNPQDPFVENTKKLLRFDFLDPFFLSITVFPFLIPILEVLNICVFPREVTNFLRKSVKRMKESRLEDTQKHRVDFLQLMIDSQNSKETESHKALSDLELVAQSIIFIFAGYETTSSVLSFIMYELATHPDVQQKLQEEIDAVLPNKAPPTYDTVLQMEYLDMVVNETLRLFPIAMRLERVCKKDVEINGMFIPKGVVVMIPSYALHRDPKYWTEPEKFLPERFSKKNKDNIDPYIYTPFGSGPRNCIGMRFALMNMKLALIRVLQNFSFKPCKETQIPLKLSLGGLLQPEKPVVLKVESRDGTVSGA
# Chain of MDR1 (P08183 whole entry): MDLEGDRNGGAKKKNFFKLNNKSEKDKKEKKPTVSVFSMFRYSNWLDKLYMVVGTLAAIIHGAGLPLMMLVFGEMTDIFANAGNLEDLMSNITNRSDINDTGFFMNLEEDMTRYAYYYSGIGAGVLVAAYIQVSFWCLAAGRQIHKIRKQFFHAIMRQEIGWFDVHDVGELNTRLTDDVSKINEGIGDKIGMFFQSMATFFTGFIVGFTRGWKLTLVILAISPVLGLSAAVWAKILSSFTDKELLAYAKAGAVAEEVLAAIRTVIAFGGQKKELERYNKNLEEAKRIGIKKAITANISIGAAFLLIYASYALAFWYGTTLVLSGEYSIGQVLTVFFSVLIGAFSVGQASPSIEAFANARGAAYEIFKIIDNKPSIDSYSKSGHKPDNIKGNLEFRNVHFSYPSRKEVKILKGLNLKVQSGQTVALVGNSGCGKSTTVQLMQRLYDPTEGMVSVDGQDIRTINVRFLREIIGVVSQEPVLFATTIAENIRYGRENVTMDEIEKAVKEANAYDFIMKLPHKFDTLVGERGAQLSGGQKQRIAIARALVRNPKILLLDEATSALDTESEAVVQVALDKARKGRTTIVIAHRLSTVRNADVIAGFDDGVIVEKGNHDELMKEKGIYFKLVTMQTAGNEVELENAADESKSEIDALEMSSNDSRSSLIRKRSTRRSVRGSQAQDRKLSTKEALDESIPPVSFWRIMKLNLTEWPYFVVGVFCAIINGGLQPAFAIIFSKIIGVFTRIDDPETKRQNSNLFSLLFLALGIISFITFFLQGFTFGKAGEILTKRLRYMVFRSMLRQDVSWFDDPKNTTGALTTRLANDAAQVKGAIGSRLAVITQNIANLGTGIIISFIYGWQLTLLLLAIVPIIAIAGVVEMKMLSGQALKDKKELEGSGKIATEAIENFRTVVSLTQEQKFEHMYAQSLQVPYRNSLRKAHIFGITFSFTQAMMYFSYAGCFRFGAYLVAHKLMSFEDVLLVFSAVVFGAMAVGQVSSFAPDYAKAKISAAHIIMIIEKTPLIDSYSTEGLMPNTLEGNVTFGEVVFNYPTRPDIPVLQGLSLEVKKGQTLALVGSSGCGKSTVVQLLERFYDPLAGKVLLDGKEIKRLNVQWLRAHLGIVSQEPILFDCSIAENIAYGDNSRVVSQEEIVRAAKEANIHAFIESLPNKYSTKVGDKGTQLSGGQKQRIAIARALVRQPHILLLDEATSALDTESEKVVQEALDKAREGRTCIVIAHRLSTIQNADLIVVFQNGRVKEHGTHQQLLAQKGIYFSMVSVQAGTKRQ
# Chain of CYP2D6 (P10635 whole entry): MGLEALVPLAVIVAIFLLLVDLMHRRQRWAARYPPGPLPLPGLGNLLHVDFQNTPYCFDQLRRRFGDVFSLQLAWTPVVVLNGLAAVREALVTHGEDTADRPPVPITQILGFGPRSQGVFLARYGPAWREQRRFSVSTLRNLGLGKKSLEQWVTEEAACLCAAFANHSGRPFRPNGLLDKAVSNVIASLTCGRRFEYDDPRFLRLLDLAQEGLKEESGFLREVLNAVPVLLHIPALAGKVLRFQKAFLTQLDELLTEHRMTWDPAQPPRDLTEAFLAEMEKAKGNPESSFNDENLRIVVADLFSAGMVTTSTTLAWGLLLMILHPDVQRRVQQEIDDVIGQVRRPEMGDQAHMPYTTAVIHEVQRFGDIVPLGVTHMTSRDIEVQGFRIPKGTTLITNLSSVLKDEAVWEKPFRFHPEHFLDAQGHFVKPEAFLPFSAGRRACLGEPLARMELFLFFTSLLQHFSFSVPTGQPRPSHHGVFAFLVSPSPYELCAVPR
# Chain of CYP2B6 (P20813 whole entry): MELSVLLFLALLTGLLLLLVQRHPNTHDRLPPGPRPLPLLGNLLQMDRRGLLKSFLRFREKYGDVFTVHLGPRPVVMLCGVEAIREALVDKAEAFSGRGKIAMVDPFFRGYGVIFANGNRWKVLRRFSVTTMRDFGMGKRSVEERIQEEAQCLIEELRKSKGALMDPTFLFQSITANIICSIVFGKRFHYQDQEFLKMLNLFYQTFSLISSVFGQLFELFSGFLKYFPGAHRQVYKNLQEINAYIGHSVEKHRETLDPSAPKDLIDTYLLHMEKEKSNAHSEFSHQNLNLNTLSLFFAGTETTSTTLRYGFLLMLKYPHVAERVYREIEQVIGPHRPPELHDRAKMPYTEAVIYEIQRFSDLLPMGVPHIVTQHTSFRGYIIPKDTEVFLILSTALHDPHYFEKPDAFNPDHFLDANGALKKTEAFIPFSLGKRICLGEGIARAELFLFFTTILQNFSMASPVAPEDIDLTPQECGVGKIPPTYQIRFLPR
# Chain of CYP2C9 (P11712 whole entry): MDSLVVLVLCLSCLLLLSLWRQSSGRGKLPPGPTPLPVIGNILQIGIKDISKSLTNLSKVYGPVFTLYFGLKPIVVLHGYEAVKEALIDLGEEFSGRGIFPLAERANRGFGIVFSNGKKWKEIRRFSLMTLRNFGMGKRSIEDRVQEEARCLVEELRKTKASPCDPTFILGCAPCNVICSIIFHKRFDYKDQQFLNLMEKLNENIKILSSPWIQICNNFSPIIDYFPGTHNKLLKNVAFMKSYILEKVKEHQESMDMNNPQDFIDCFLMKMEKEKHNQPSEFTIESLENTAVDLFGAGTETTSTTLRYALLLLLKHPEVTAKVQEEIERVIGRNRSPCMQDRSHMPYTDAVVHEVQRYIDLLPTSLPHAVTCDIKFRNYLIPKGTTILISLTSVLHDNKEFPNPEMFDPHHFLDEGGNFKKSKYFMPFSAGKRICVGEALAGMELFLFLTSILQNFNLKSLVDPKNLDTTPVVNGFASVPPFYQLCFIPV
# Chain of human OAT1 (Q4U2R8 whole entry): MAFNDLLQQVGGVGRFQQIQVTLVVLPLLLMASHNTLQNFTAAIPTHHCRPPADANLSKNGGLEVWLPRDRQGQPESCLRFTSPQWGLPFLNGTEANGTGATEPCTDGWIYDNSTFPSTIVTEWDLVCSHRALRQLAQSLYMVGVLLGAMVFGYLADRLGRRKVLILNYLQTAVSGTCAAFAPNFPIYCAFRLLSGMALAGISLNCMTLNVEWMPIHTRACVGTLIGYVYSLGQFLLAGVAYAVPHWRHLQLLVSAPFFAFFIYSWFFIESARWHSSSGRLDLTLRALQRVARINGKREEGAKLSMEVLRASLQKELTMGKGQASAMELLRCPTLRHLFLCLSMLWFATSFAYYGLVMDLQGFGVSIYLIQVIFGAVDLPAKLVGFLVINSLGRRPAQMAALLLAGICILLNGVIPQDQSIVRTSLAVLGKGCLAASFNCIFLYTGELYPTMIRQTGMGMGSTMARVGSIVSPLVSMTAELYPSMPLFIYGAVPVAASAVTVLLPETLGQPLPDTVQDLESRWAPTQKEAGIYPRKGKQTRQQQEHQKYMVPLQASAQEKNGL
# Chain of human OATP1B3 (Q9NPD5 whole entry): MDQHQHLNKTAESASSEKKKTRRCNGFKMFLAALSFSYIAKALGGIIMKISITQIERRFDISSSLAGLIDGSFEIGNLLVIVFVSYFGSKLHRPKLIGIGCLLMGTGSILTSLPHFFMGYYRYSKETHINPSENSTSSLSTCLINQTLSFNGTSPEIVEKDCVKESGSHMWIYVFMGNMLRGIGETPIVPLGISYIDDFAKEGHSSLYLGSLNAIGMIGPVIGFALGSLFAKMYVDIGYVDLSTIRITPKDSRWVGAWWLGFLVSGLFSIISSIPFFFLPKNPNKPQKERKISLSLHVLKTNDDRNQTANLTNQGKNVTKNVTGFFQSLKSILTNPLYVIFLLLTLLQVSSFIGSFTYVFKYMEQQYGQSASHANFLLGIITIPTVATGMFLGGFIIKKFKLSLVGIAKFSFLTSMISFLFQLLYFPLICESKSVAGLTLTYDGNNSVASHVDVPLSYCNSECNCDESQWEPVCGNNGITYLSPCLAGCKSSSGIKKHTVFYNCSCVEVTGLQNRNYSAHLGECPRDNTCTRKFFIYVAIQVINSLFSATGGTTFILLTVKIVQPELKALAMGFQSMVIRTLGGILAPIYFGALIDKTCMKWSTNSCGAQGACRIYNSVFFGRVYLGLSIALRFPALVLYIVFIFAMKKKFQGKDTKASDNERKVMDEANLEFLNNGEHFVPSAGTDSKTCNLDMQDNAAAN
# Chain of CYP2E1 (P05181 whole entry): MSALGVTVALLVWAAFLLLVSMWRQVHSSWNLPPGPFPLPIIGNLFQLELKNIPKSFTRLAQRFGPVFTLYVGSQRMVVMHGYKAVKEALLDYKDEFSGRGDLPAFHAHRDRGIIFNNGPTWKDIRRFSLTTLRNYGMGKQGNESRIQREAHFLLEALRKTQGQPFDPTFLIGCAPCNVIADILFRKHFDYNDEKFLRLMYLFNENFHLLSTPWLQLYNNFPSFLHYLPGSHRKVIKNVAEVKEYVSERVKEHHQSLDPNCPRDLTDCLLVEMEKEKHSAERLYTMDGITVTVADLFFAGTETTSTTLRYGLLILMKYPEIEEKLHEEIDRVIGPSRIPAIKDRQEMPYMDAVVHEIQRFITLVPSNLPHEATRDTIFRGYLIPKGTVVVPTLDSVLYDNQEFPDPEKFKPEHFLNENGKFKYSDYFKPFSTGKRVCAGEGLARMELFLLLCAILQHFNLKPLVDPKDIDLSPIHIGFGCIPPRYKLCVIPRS
compound,measurement,setting,value
"CN(C(=O)n1cnc(-c2ccc[n+]([O-])c2)c1)C1CCCCC1 [BIA 10‐2474, 3‐(1‐(cyclohexyl (methyl)carbamoyl)‐1H‐imidazol‐4‐yl)pyridine 1‐oxide]",inhibitory effect on CYP2B6,[1],did not exhibit any inhibitory effects
same,inhibition of CYP2D6,[2]; co‐incubation,minor inhibition
same,inhibition of CYP2D6,[2]; [15],no effect
same,inhibitory effect on CYP2A6,[3],did not exhibit any inhibitory effects
same,inhibitory effect on CYP2E1,[4],did not exhibit any inhibitory effects
same,brain histopathology,[5],no abnormalities
same,overt behavioural abnormalities during treatment,[5],none of the animals used in this study showed any overt behavioural abnormalities
same,inhibitory effect on CYP3A4 [midazolam],"[6]; 0.33–99.2 μM, co‐ and pre‐incubation",did not exhibit any inhibitory effects
same,inhibition of CYP3A4 (testosterone as substrate),[6]; co‐incubation,minor inhibition
same,inhibition of CYP3A4 (testosterone as substrate),[6]; [15],no effect
same,maximum plasma exposure in the clinic,[7]; 50 mg ref Rocha et al.,around 2 μM
same,maximum plasma exposure in the clinic,[7]; 100 mg ref Rocha et al.,~6 µM
same,inhibition at 10 μg·ml^−1,[8],24%
same,efflux ratio,"[9]; MDCK-MDR1, highest observed net efflux ratio (ERMDR1‐ERMDCKII)",2.24
same,efflux ratio at 10 μM,"[9]; MDCK-MDR1, net ER, MDCKII‐MDR1, without inhibitor",1.45
same,transporter specific fold accumulations,[10],< 2
same,inhibitory effect on CYP2C9,[11],did not exhibit any inhibitory effects
same,effect on OATP1B3‐mediated probe substrate accumulation,[12],did not influence
same,effect on OAT1‐mediated probe substrate accumulation,[13],did not influence
same,efflux ratio,"[14]; highest observed net efflux ratio (ERBCRP‐ERMDCKII), 10 and 1 μM",5.7
same,efflux ratio,"[14]; net ER, MDCKII‐BCRP, without inhibitor",4.95
same,efflux ratio,"[14]; with Ko143 1 μM, net ER, MDCKII‐BCRP, with 1 μM of Ko143",0.03
